hERG rescue: compounds protecting human hERG from proarrhythmic drug block | Q12809 | CHO-hERG, FluxOR thallium flux, dofetilide IC70 present | activation (rescue from dofetilide block), less the hit threshold, % at 10 µM | 310,000 tested, 0.51% active | AID 1511;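 active = activation above the mean of controls blocked by dofetilide plus 5 SD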;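 note: thallium influx through hERG after potassium depolarization seen as dye fluorescence rise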
KCNK9 block: human KCNK9 channel inhibition; Q9NPC2; HEK293 KCNK9, FluxOR thallium flux fluorescence; active compounds read low; B-score at 10 µM; 310,000 tested, 1.2% active; AID 488922;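 active = ratio B-score over 3 SD below the library mean, with starting fluorescence within 5 SD of its mean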;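 note: negative B-score means less thallium flux so channel inhibition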
KCNK3 block: human KCNK3 channel inhibition, primary screen. CHO-KCNK3 thallium flux, FluxOR fluorescence; active compounds read low. B-score at 10 µM. 340,000 tested, 0.84% active. O14649. AID 602410;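 active = B-score under library mean minus 4 SD, starting fluorescence ratio at most library mean plus 5 SD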;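 note: more negative B-score means stronger inhibition of thallium flux through KCNK3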
KCNQ1 pot: human KCNQ1 channel potentiation or activation | 310,000 tested, 0.35% active | CHO-K1 KCNQ1, thallium flux FluxOR fluorescence; active compounds read high | P51787 | B-score at 10 µM;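 active = fluorescence ratio B-score, a plate-corrected score, at least three library SD, with initial intensity B-score within 5 SD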
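Doses: Single concentration per compound, DMSO matched to controls | Test system: KCNQ1-transfected CHO-K1 cells | Timing: 90 min dye loading and 20 min compound exposure, both at room temperature | Measured by: Kinetic FluxOR thallium fluorescence, 10-s 1-Hz baseline, 110-s post-stimulus read | Medium: Assay buffer with matched DMSO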
KCNQ1 block: inhibitors of human KCNQ1 potassium channel. P51787. CHO-K1 KCNQ1, FluxOR thallium flux fluorescence; active compounds read high. B-score at 10 µM. 310,000 tested, 1.3% active. AID 2642;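 active = compounds whose thallium flux B-score, printed positive for inhibition, exceeds three library SD while starting fluorescence stays within three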;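 note: channel opened by potassium depolarization with thallium stimulus after 20 min compound exposure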
* marks the source's active call; other numbers are inactive results; i = inactive; nt = not tested or not shown. This is a sample that favours compounds with a hit; in the whole collection about 3.1% have one here.

SMILES	hERG rescue	KCNK9 block	KCNK3 block	KCNQ1 pot	KCNQ1 block
COc1ccc(-c2cc(C(=O)N3CCN(C(c4ccccc4)c4ccccc4)CC3)no2)cc1OC	-10.2	i	i	i	i
CCOc1ccc(-c2nnc(SCC(=O)N3CCNC3=O)o2)cc1	nt	nt	i	nt	nt
O=S(=O)(c1cccc(Cl)c1Cl)N1CCCCC1	-18.0	i	i	i	i
Nc1ccc2c(c1)N1CCN=C1S2	-6.4	i	i	i	i
COc1cccc(NC(=O)c2ccccc2F)c1	nt	nt	i	nt	nt
Cc1nn(C(C)(C)C)c(C)c1/C=N/OC(=O)Nc1ccc(Cl)cc1	-14.6	i	i	i	7*
CC(=O)N1CCc2cc(S(=O)(=O)CCC(=O)NCCc3ccc(Cl)cc3)ccc21	-8.6	i	i	i	i
COc1cc(C)nc(N2CCCC(C(=O)Nc3cc(Cl)ccc3OC)C2)n1 (stereo not drawn)	-7.3	-6.78*	i	i	i
CCN(CC)CCCN1C(=O)c2oc3ccccc3c(=O)c2C1c1cccs1 (stereo not drawn)	25.8*	i	nt	15*	i
Nc1nc(N)nc(-c2cc(Cl)ccc2Cl)n1	-7.0	i	i	i	i
O=C1NC(=O)/C(=C/c2cc3c(cc2Br)OCO3)S1	7.0*	i	i	i	i
O=C(CSc1n[nH]c(-c2ccc(Br)cc2)n1)N1CCOCC1	nt	nt	i	nt	nt
CN(N=Nc1cccc([N+](=O)[O-])c1)c1ccccc1	-2.8	-6.68*	i	i	i
COc1ccc(-n2cc(-c3ccc(C)cc3)[n+]3c2SCC3)cc1	-19.5	i	i	i	7*
CCC(C)(C)NC(=O)C(c1cccc(OC)c1)N(C(=O)c1ccn[nH]1)c1cccc(OC)c1 (stereo not drawn)	-13.9	i	i	i	8*
COc1ccc(C(C)NCCC(c2ccc(OC(C)C)cc2)c2ccccc2OC)cc1 (stereo not drawn)	-22.8	i	i	i	6*
Cc1ccc(OCC(=O)NCCNC(=O)c2ccc(C)nc2)cc1	-2.9	i	i	i	i
COc1ccc(OCCN(C)C(=O)c2cccc(S(=O)(=O)N(C)c3ccccc3)c2)cc1	nt	nt	i	nt	nt
COc1ccc(OC)c(S(=O)(=O)N2CCC(NC(=O)c3ccccc3)CC2)c1	-4.6	-7.26*	i	i	i
COc1ccc(OC)c(CNS(=O)(=O)c2cn(C)cn2)c1	-4.7	i	i	i	i
Cc1nc2c3c(sc2c(=O)[nH]1)NC(=O)CC3c1ccccc1Cl (stereo not drawn)	-7.7	i	i	i	i
CC(=O)Nc1ccc(-n2c(C)nc(=O)c(-c3ccccc3)c2C)cc1	4.7*	i	i	i	i
FC(F)(F)c1cccc(Oc2nc(-c3ccccc3)nnc2C(F)(F)F)c1	-10.7	i	i	i	i
O=C(CSc1nc(-c2ccc(F)cc2)cs1)NC(=O)NCc1ccco1	4.9*	i	i	i	i
CC1CCCC(NC(=S)NC(=O)c2ccccc2Br)C1C (stereo not drawn)	7.2*	i	i	8*	i
SMILES	hERG rescue	KCNK9 block	KCNK3 block	KCNQ1 pot	KCNQ1 block
COc1ccc(C2C(C(=O)c3cccs3)=C(O)C(=O)N2c2nnc(C)s2)cc1OC (stereo not drawn)	-9.5	i	i	i	11*
CCN(CC)c1ccc(/C=N/NC(=O)c2nnn(-c3nonc3N)c2-c2ccc(C)cc2)cc1	-4.4	i	i	i	i
COc1ccccc1N(C(=O)c1snc(C(N)=O)c1N)C(C(=O)NC1CCCC1)c1ccco1 (stereo not drawn)	-10.7	i	i	i	6*
COc1ccc(CCN2C(=O)N[C@@H](C(C)C)C2=O)cc1	-4.4	i	i	i	i
CCn1c(SCC(N)=O)nc2c(c1=O)C1(CCCC1)Cc1ccccc1-2	-4.4	-6.7*	i	i	i
C#C[C@]1(O)CC[C@H]2[C@@H]3CCc4cc(O)ccc4[C@H]3CC[C@@]21C	-13.2	i	i	9*	i
Cn1c2ccccc2c2cc(/C=N/NC(=O)c3cc(O)cc(O)c3)ccc21	-7.5	i	i	i	i
O=C(N/N=C/c1ccccc1)c1[nH]c2ccc(Br)cc2c1-c1ccccc1	-7.3	i	i	i	i

Screening results (PubChem)
